Data published in ChEMBL document CHEMBL1153575, “Synthesis and in vitro anticancer activity of 2,4-azolidinedione-acetic acids derivatives” (2009).

Columns and labels:
Type in all cases: functional
MCF7 [1] = test: Cytotoxicity against human MCF7 cells assessed as cell growth at 100 uM after 48 hrs by sulforhodamine B assay; conditions: MCF7, 48 h, read-out: Activity
Method in brief: (§1)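 Primary one-dose screen on a three-line panel (MCF7 breast, NCI-H460 lung, SF-268 CNS) at 10^-4 M. Cells were preincubated 24–48 h before a single addition of the agent, followed by 48 h incubation. Endpoint was SRB protein staining, reported as percent growth versus untreated controls.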

NCI-H460 = test: Cytotoxicity against human NCI-H460 cells assessed as cell growth at 100 uM after 48 hrs by sulforhodamine B assay; conditions: NCI-H460, 48 h, read-out: Activity; method in brief: as §1
SF-268 = test: Cytotoxicity against human SF268 cells assessed as cell growth at 100 uM after 48 hrs by sulforhodamine B assay; conditions: SF-268, 48 h, read-out: Activity; method in brief: as §1
MDA-MB-231 = test: Growth inhibition of human MDA-MB-231 cells after 48 hrs by sulforhodamine B assay; conditions: MDA-MB-231, 48 h; for TGI: read-out: pTGI (converted)
Method in brief: (§2)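 Five-concentration assay in about 60 human tumour lines, using 10-fold dilutions from 10^-4 to 10^-8 M with 48 h continuous exposure and an SRB protein endpoint. Percent growth at each level comes from time-zero, untreated-control and treated absorbances. GI50 is 50% lower net protein increase than control. Values beyond the tested range are given as greater or less than the extreme concentration.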

SNB-75 = test: Growth inhibition of human SNB75 cells after 48 hrs by sulforhodamine B assay; conditions: SNB-75, 48 h; method in brief: as §2
U-251 = test: Growth inhibition of human U251 cells after 48 hrs by sulforhodamine B assay; conditions: U-251, 48 h; for TGI: read-out: pTGI (converted); method in brief: as §2
CCRF-CEM = test: Growth inhibition of human CCRF-CEM cells after 48 hrs by sulforhodamine B assay; conditions: for TGI: read-out: pTGI (converted); method in brief: as §2
SK-OV-3 = test: Growth inhibition of human SKOV3 cells after 48 hrs by sulforhodamine B assay; conditions: SK-OV-3, 48 h; method in brief: as §2
[2] = Growth inhibition of human Hs 578T cells after 48 hrs by sulforhodamine B assay; method in brief: as §2
SR = test: Growth inhibition of human SR cells after 48 hrs by sulforhodamine B assay; method in brief: as §2
[3] = Growth inhibition of human 786-O cells after 48 hrs by sulforhodamine B assay; conditions: 786-0, 48 h; method in brief: as §2
SF-295 = test: Growth inhibition of human SF295 cells after 48 hrs by sulforhodamine B assay; conditions: SF-295, 48 h; method in brief: as §2
HOP-92 = test: Growth inhibition of human HOP92 cells after 48 hrs by sulforhodamine B assay; conditions: HOP-92, 48 h; method in brief: as §2
NCI-H226 = test: Growth inhibition of human NCI-H226 cells after 48 hrs by sulforhodamine B assay; conditions: NCI-H226, 48 h; method in brief: as §2
OVCAR-3 = test: Growth inhibition of human OVCAR-3 cells after 48 hrs by sulforhodamine B assay; conditions: OVCAR-3, 48 h; method in brief: as §2
MCF7 [4] = test: Growth inhibition of human MCF7 cells after 48 hrs by sulforhodamine B assay; conditions: MCF7, 48 h; method in brief: as §2
NCI-H23 = test: Growth inhibition of human NCI-H23 cells after 48 hrs by sulforhodamine B assay; conditions: NCI-H23, 48 h; method in brief: as §2
HCT-116 = test: Growth inhibition of human HCT116 cells after 48 hrs by sulforhodamine B assay; conditions: HCT-116, 48 h; method in brief: as §2
[5] = read-out: pLC50 (the source's name) (converted)

**Q.** Which results are given for O=C(CN1C(=O)S/C(=C\c2ccc(Cl)cc2)C1=O)Nc1ccc(Cl)cc1?
**A.** growth at 100 µM (MCF7 [1]): 102%; growth at 100 µM (NCI-H460): 101%; growth at 100 µM (SF-268): 105%

**Q.** What does the source list for COc1ccc(/C=C2/NC(=O)N(CC(=O)Nc3cc(C(F)(F)F)ccc3Cl)C2=O)cc1?
**A.** GI50 (MDA-MB-231): 15.8 µM; LC50 (MDA-MB-231): > 100 µM; TGI (MDA-MB-231): > 100 µM; GI50 (SNB-75): 2.69 µM; CC50 (SNB-75; [5]): > 100 µM; TGI (SNB-75; read-out: pTGI (converted)): 16.6 µM; GI50 (U-251): 9.33 µM; LC50 (U-251): > 100 µM; TGI (U-251): 63.1 µM; GI50 (CCRF-CEM): 21.9 µM; LC50 (CCRF-CEM): > 100 µM; TGI (CCRF-CEM): > 100 µM; GI50 (SK-OV-3): 19.5 µM; LC50 (SK-OV-3): > 100 µM; TGI (SK-OV-3; read-out: pTGI (converted)): 81.3 µM; GI50 [2]: 18.6 µM; CC50 [2, 5]: > 100 µM; TGI ([2]; read-out: pTGI (converted)): 91.2 µM; GI50 (SR): 7.24 µM; LC50 (SR): 49 µM; TGI (SR; read-out: pTGI (converted)): 20 µM; GI50 [3]: 21.9 µM; CC50 [3, 5]: > 100 µM; TGI ([3]; read-out: pTGI (converted)): > 100 µM; GI50 (SF-295): 30.9 µM; CC50 (SF-295; [5]): > 100 µM; TGI (SF-295; read-out: pTGI): > 100 µM; GI50 (HOP-92): 6.03 µM; LC50 (HOP-92): 69.2 µM; TGI (HOP-92; read-out: pTGI (converted)): 24 µM; GI50 (NCI-H226): 26.3 µM; CC50 (NCI-H226; [5]): > 100 µM; TGI (NCI-H226; read-out: pTGI (converted)): > 100 µM

**Q.** Which growth at 100 µM (MCF7 [1]) does the source give for O=C(CN1C(=O)CNC1=O)Nc1cccc(C(F)(F)F)c1 here?
**A.** 111%

**Q.** And the growth at 100 µM (NCI-H460)?
**A.** 106%

**Q.** And the growth at 100 µM (SF-268)?
**A.** 113%

**Q.** What does the source list for O=C(CN1C(=O)N/C(=C\c2ccc(F)cc2)C1=O)Nc1ccccc1C(F)(F)F?
**A.** growth at 100 µM (MCF7 [1]): 87%; growth at 100 µM (NCI-H460): 119%; growth at 100 µM (SF-268): 100%

**Q.** Which GI50 (U-251) does the source give for COc1ccc(/C=C2\NC(=O)N(CC(=O)Nc3ccc(OC)cc3)C2=O)cc1 here?
**A.** 30.9 µM

**Q.** What about the LC50 (U-251) of the same compound?
**A.** > 100 µM

**Q.** What about the TGI (U-251) of the same compound?
**A.** > 100 µM

**Q.** And the GI50 (CCRF-CEM)?
**A.** 0.195 µM

**Q.** What about the LC50 (CCRF-CEM) of the same compound?
**A.** > 100 µM

**Q.** What about the TGI (CCRF-CEM) of the same compound?
**A.** > 100 µM

**Q.** Which results are given for O=C(CN1C(=O)S/C(=C/c2ccc(Cl)cc2)C1=O)Nc1cccc(C(F)(F)F)c1?
**A.** growth at 100 µM (MCF7 [1]): 100%; growth at 100 µM (NCI-H460): 99%; growth at 100 µM (SF-268): 110%

**Q.** With O=C(/C=C1\SC(=O)N(CC(=O)Nc2ccccc2C(F)(F)F)C1=O)Nc1ccc(F)cc1 as the compound, how does the growth at 100 µM (MCF7 [1]) read?
**A.** 74%

**Q.** What about the growth at 100 µM (NCI-H460) of the same compound?
**A.** 77%

**Q.** And the growth at 100 µM (SF-268)?
**A.** 75%

**Q.** What does the source list for COc1ccc(/C=C2\SC(=O)N(CC(=O)Nc3nccs3)C2=O)cc1?
**A.** growth at 100 µM (MCF7 [1]): 98%; growth at 100 µM (NCI-H460): 98%; growth at 100 µM (SF-268): 107%

**Q.** With COc1ccc(/C=C2/NC(=O)N(CC(=O)Nc3cccc(C(F)(F)F)c3)C2=O)cc1 as the compound, how does the GI50 (MDA-MB-231) read?
**A.** 23.4 µM

**Q.** What about the LC50 (MDA-MB-231) of the same compound?
**A.** > 100 µM

**Q.** And the TGI (MDA-MB-231)?
**A.** 58.9 µM

**Q.** What about the growth at 100 µM (MCF7 [1]) of the same compound?
**A.** 64%

**Q.** What about the GI50 (OVCAR-3) of the same compound?
**A.** 30.9 µM

**Q.** What about the CC50 (OVCAR-3; [5]) of the same compound?
**A.** > 100 µM

**Q.** What about the TGI (OVCAR-3; read-out: pTGI (converted)) of the same compound?
**A.** 95.5 µM

**Q.** What about the growth at 100 µM (NCI-H460) of the same compound?
**A.** 44%

**Q.** What about the GI50 (U-251) of the same compound?
**A.** 25.7 µM

**Q.** And the LC50 (U-251)?
**A.** > 100 µM

**Q.** What about the TGI (U-251) of the same compound?
**A.** 69.2 µM

**Q.** And the growth at 100 µM (SF-268)?
**A.** 65%

**Q.** What about the GI50 (MCF7 [4]) of the same compound?
**A.** 2.82 µM

**Q.** What about the CC50 (MCF7 [4]; [5]) of the same compound?
**A.** > 100 µM

**Q.** What about the TGI (MCF7 [4]; read-out: pTGI) of the same compound?
**A.** > 100 µM

**Q.** What about the GI50 (NCI-H23) of the same compound?
**A.** 26.3 µM

**Q.** And the LC50 (NCI-H23)?
**A.** > 100 µM

**Q.** What about the TGI (NCI-H23; read-out: pTGI (converted)) of the same compound?
**A.** 89.1 µM

**Q.** And the GI50 (HCT-116)?
**A.** 30.2 µM

**Q.** And the LC50 (HCT-116)?
**A.** > 100 µM

**Q.** What about the TGI (HCT-116; read-out: pTGI (converted)) of the same compound?
**A.** > 100 µM
